Tests used:
Cavia porcellus [1] = experiment: Protection against histamine-induced lethality in guinea pig at 1 hr pretreatment time upon peroral administration.; assay type: functional; details: po
Method in brief: (§1)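 Female English short-hair guinea pigs (250–500 g), fasted overnight, dosed orally by gavage at set times before intravenous histamine challenge (1.2 mg/kg). Survival at 24 h postchallenge scored as protection. Groups of 5–10 animals per treatment; ED50 by Litchfield–Wilcoxon or computer probit analysis.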

Histamine H1 receptor [2] = biological target: T1, Histamine H1 receptor (Cavia porcellus, UniProt P31389); experiment: Inhibition of [3H]mepyramine binding to the Histamine H1 receptor in guinea pig cortex; assay type: tissue-based
T1 sequence (P31389 whole entry): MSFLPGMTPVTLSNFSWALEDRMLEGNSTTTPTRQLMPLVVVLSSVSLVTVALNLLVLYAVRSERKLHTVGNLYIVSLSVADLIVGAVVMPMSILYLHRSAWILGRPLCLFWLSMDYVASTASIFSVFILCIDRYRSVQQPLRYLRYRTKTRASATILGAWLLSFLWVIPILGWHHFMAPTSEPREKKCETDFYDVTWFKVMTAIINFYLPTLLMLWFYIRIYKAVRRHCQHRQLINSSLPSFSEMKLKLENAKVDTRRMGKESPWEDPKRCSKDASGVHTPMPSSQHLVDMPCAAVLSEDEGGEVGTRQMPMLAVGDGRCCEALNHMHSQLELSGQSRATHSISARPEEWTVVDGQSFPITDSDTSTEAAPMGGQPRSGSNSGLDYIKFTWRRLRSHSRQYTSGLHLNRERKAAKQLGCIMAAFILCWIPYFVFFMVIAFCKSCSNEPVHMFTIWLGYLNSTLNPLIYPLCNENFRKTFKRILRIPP
Method in brief: (§2)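 Cerebral cortex from female Dunkin-Hartley guinea pigs (200–500 g) homogenized in cold 50 mM Na/K phosphate pH 7.5, washed by three 48000g 4 °C spins, used fresh same day. Six concentrations in triplicate; IC50 by linear/nonlinear curve fitting.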

Histamine H1 receptor [3] = biological target: T1, Histamine H1 receptor; experiment: Inhibition of [3H]mepyramine binding to the histamine receptor in guinea pig cortex; assay type: tissue-based
Method in brief: as §2, with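 “day. [3H]mepyramine (15 nM stock, 23 Ci/mmol) incubated with membranes 20 min at 25 °C; filtration, scintillation counting.” for “day.”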

Cavia porcellus [4] = experiment: Protection against histamine-induced lethality in guinea pig at 24 hr pretreatment time upon peroral administration.; assay type: functional; details: po; method in brief: as §1
Cavia porcellus [5] = experiment: Protection against histamine-induced lethality in guinea pig at 6 hr pretreatment time upon peroral administration.; assay type: functional; details: po; method in brief: as §1
Cavia porcellus [6] = experiment: Protection against histamine-induced lethality in guinea pig at 24 hr pretreatment time upon peroral administration; assay type: functional; details: po; method in brief: as §1

CN(C)CCC(c1ccccn1)c1ccc(Cl)cn1 (configuration not stated)
ED50 (Cavia porcellus [1]): 0.009 mg/kg | IC50 (Histamine H1 receptor [2]): 24 nM

CN1C[C@H](CCN2CCC2)Oc2ncc(Cl)cc2C1=S
ED50 (Cavia porcellus [1]): 8.28 mg/kg | IC50 (Histamine H1 receptor [2]): 870 nM

CN(C)CC[C@H]1CN(C)C(=S)c2cc(Cl)cnc2O1
ED50 (Cavia porcellus [1]): 66.8 mg/kg | IC50 (Histamine H1 receptor [2]): 11900 nM

CN1C[C@@H](CCN2CCC2)Oc2ncc(Cl)cc2C1=S
ED50 (Cavia porcellus [1]): 0.0054 mg/kg | IC50 (Histamine H1 receptor [3]): 0.26 nM | ED50 (Cavia porcellus [4]): 0.21 mg/kg | ED50 (Cavia porcellus [5]): 0.0078 mg/kg

CN(C)CC[C@@H]1CN(C)C(=S)c2cc(Cl)cnc2O1
ED50 (Cavia porcellus [1]): 0.013 mg/kg | ED50 (Cavia porcellus [6]): 58 mg/kg | IC50 (Histamine H1 receptor [3]): 1.9 nM | ED50 (Cavia porcellus [5]): 0.15 mg/kg

CN(C)CC[C@@H]1CN(C)C(=S)c2cccnc2O1
ED50 (Cavia porcellus [1]): 0.07 mg/kg | IC50 (Histamine H1 receptor [3]): 30 nM | ED50 (Cavia porcellus [5]): 2.96 mg/kg

CN(C)CC[C@H]1CN(C)C(=S)c2cccnc2O1
ED50 (Cavia porcellus [1]): 23 mg/kg | IC50 (Histamine H1 receptor [2]): 21000 nM

CN(C)CCC(c1ccc(Cl)cc1)c1ccc(Cl)cn1 (configuration not stated)
ED50 (Cavia porcellus [1]): > 10 mg/kg | IC50 (Histamine H1 receptor [2]): 430 nM

CN(C)CCC(c1ccc(Cl)cc1)c1ccccn1 (configuration not stated) [CHLORPHENIRAMINE]
ED50 (Cavia porcellus [1]): 0.18 mg/kg

Source: ChEMBL document CHEMBL1125659, “Optical isomers of rocastine and close analogues: synthesis and H1 antihistaminic activity of its enantiomers and their structural relationship to the classical antihistamines” (J Med Chem, 1991)
